This is an account of results in ChEMBL document CHEMBL1122046, “Quaternary heterocyclylamino beta-lactams: a generic alternative to the classical acylamino side chain” (1982).

The term MIC denotes the smallest concentration in the dilution series that meets the test's criterion for growth inhibition.

Converted amounts (≈) assume the structure as drawn. Bounds are passed on as bounds.

What all share (type): functional
One experiment concerns Escherichia coli. As to the kind of experiment: MIC against aerobic organism Escherichia coli strain 2891. Conditions: Escherichia coli; read-out: MIC. The method, boiled down: (§1)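 Agar-dilution MIC in µg/mL against aerobic bacterial strains on tryptocase soy agar, with inoculum applied as spots. Most series used 10^5 cfu per spot, and a later series used 10^4 cfu per spot. In some tables, footnoted strains were instead tested on Mueller-Hinton or nutrient agar. β-Lactamase-producing strains are flagged.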

Another experiment has as its system Klebsiella aerogenes. As to the kind of experiment: Minimum inhibitory concentration against aerobic organism Enterobacter aerogenes strain 2828. The method in brief:
as §1

The test system of another experiment is Enterobacter cloacae. The experiment is described as follows: Minimum inhibitory concentration against aerobic organism Enterobacter cloacae strain 2646. Conditions: Enterobacter cloacae; read-out: MIC. The method, boiled down: as §1
In another experiment the test system is Klebsiella pneumoniae. As to the kind of experiment: Minimum inhibitory concentration against aerobic organism Klebsiella pneumoniae strain 4005. The method, boiled down: as §1
For the next experiment, the system named is Morganella morganii. As to the kind of experiment: Minimum inhibitory concentration against aerobic organism Morganella morganii strain 2833. Conditions: Morganella morganii; read-out: MIC. The method, boiled down:
as §1

The next experiment has as its system Pseudomonas aeruginosa. As to the kind of experiment: Minimum inhibitory concentration against aerobic organism Pseudomonas aeruginosa strain 2835. The method in brief:
as §1

For the next experiment, the system named is Proteus mirabilis. The experiment is described as follows: Minimum inhibitory concentration against aerobic organism Proteus mirabilis strain 2830. Conditions: Proteus mirabilis; read-out: MIC. The method, boiled down:
as §1

The next experiment concerns Proteus vulgaris. As to the kind of experiment: Minimum inhibitory concentration against aerobic organism Proteus vulgaris strain 2829. Conditions: Proteus vulgaris; read-out: MIC. The method, boiled down:
as §1

The next experiment relates to Salmonella. As to the kind of experiment: Minimum inhibitory concentration against aerobic organism Salmonella strain 3860. The method in brief: as §1
Experiment [1] deals with Staphylococcus aureus. As to the kind of experiment: Minimum inhibitory concentration against aerobic organism Staphylococcus aureus strain 2865. The method, boiled down:
as §1

Experiment [2] relates to Staphylococcus aureus. As to the kind of experiment: Minimum inhibitory concentration against aerobic organism Staphylococcus aureus strain 2868. Conditions: Staphylococcus aureus; read-out: MIC. The method in brief: as §1
The subject of a further experiment is Enterococcus faecalis. The experiment is described as follows: Minimum inhibitory concentration against aerobic organism Streptococcus faecalis strain 2864. The method, boiled down:
as §1

In the case of `[N-]=[N+]=NCC1=C(C(=O)[O-])N2C(=O)[C@@H](Nc3cc[n+](Cc4ccccc4)cc3)[C@H]2SC1`, the MIC in the experiment with Escherichia coli was 0.25 µg/mL (≈ 0.592 µM); against Klebsiella aerogenes, 8 µg/mL (≈ 18.9 µM); in the experiment on Enterobacter cloacae it was 1 µg/mL (≈ 2.37 µM); against Klebsiella pneumoniae, 64 µg/mL (≈ 151 µM); with Morganella morganii, more than 128 µg/mL; against Pseudomonas aeruginosa, more than 128 µg/mL. In addition, the MIC in the experiment with Proteus mirabilis was more than 128 µg/mL; in the experiment with Proteus vulgaris, less than 0.06 µg/mL; against Salmonella, 1 µg/mL (≈ 2.37 µM); against Staphylococcus aureus [1], 0.5 µg/mL (≈ 1.18 µM); with Staphylococcus aureus [2], 2 µg/mL (≈ 4.73 µM); in the experiment with Enterococcus faecalis it was more than 128 µg/mL.

For the molecule `O=C([O-])C1=C(Cl)CS[C@@H]2[C@H](Nc3cc[n+](Cc4ccccc4)cc3)C(=O)N12`, the MIC in the experiment on Escherichia coli is 0.25 µg/mL (≈ 0.622 µM); in the experiment with Klebsiella aerogenes, 8 µg/mL (≈ 19.9 µM); in the experiment on Enterobacter cloacae it was 4 µg/mL (≈ 9.95 µM); with Klebsiella pneumoniae it was 64 µg/mL (≈ 159 µM); with Morganella morganii, more than 128 µg/mL; in the experiment on Pseudomonas aeruginosa it was more than 128 µg/mL. The MIC in the experiment with Proteus mirabilis is more than 128 µg/mL; in the experiment with Proteus vulgaris it was less than 0.125 µg/mL; in the experiment with Salmonella, 128 µg/mL (≈ 319 µM); in the experiment on Staphylococcus aureus [1], 2 µg/mL (≈ 4.98 µM); in the experiment with Staphylococcus aureus [2], 128 µg/mL (≈ 319 µM); against Enterococcus faecalis, more than 128 µg/mL.

As to `O=C([O-])C1=C(C[n+]2ccccc2)CS[C@@H]2[C@H]([N-]c3cc[n+](Cc4ccccc4)cc3)C(=O)N12`, the MIC with Escherichia coli is less than 0.06 µg/mL; with Klebsiella aerogenes it was 2 µg/mL (≈ 4.36 µM); in the experiment on Enterobacter cloacae it was 0.125 µg/mL (≈ 0.273 µM); against Klebsiella pneumoniae, 32 µg/mL (≈ 69.8 µM); in the experiment on Morganella morganii, more than 128 µg/mL; against Pseudomonas aeruginosa, 64 µg/mL (≈ 140 µM). Besides, the MIC with Proteus mirabilis was more than 128 µg/mL; in the experiment with Proteus vulgaris it was 0.25 µg/mL (≈ 0.545 µM); against Salmonella, 2 µg/mL (≈ 4.36 µM); in the experiment on Staphylococcus aureus [1] it was 0.125 µg/mL (≈ 0.273 µM); in the experiment on Staphylococcus aureus [2], 0.5 µg/mL (≈ 1.09 µM); in the experiment on Enterococcus faecalis, 128 µg/mL (≈ 279 µM).

In the case of `O=C([O-])CSc1nnc(SCC2=C(C(=O)[O-])N3C(=O)[C@@H](Nc4cc[n+](Cc5ccccc5)cc4)[C@H]3SC2)s1.[Na+]`, the MIC in the experiment with Escherichia coli was less than 0.125 µg/mL; in the experiment on Klebsiella aerogenes it was 0.5 µg/mL; with Enterobacter cloacae, 0.05 µg/mL; against Klebsiella pneumoniae, 1 µg/mL; in the experiment on Morganella morganii, 16 µg/mL; in the experiment with Pseudomonas aeruginosa, 128 µg/mL. Besides, the MIC is 64 µg/mL in the experiment on Proteus mirabilis; less than 0.125 µg/mL in the experiment with Proteus vulgaris; 0.25 µg/mL against Salmonella; 1 µg/mL in the experiment with Staphylococcus aureus [1]; 4 µg/mL with Staphylococcus aureus [2]; more than 128 µg/mL with Enterococcus faecalis.

As to `CN(C)CCn1nnnc1SCC1=C(C(=O)[O-])N2C(=O)[C@@H](Nc3cc[n+](Cc4ccccc4)cc3)[C@H]2SC1`, the MIC is less than 0.06 µg/mL in the experiment with Escherichia coli; 0.5 µg/mL (≈ 0.905 µM) with Klebsiella aerogenes; 0.25 µg/mL (≈ 0.452 µM) in the experiment on Enterobacter cloacae; 4 µg/mL (≈ 7.24 µM) against Klebsiella pneumoniae; 64 µg/mL (≈ 116 µM) in the experiment on Morganella morganii; more than 128 µg/mL in the experiment on Pseudomonas aeruginosa. The MIC was 128 µg/mL (≈ 232 µM) in the experiment on Proteus mirabilis; 0.125 µg/mL (≈ 0.226 µM) with Proteus vulgaris; 2 µg/mL (≈ 3.62 µM) against Salmonella; 0.5 µg/mL (≈ 0.905 µM) in the experiment on Staphylococcus aureus [1]; 4 µg/mL (≈ 7.24 µM) in the experiment on Staphylococcus aureus [2]; 128 µg/mL (≈ 232 µM) against Enterococcus faecalis.

In the case of `O=C([O-])C1=C(CO)CS[C@@H]2[C@H](Nc3cc[n+](Cc4ccccc4)cc3)C(=O)N12`, the MIC with Escherichia coli is 0.5 µg/mL (≈ 1.26 µM); in the experiment on Klebsiella aerogenes it was 128 µg/mL (≈ 322 µM); with Enterobacter cloacae, 1 µg/mL (≈ 2.52 µM); in the experiment with Klebsiella pneumoniae, more than 128 µg/mL; in the experiment with Morganella morganii it was more than 128 µg/mL; in the experiment on Pseudomonas aeruginosa it was more than 128 µg/mL. For the same molecule, the MIC with Proteus mirabilis was more than 128 µg/mL; in the experiment with Proteus vulgaris it was less than 0.06 µg/mL; against Salmonella, more than 128 µg/mL; against Staphylococcus aureus [1], 0.5 µg/mL (≈ 1.26 µM); with Staphylococcus aureus [2] it was 16 µg/mL (≈ 40.3 µM); against Enterococcus faecalis, more than 128 µg/mL.
